Measured values as given in ChEMBL document CHEMBL1127726, “Substituted 1,3-dipropylxanthines as irreversible antagonists of A1 adenosine receptors” (J Med Chem, 1994).

Legend:
[1] = molecular target: T1, Adenosine A2 receptor (Rattus norvegicus) (UniProt P29276+P30543); assay: Inhibition of [3H]NECA binding to A2 adenosine receptor of PC12 cell membranes at 50 uM; conditions: PC-12
How it was run: (§1)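 PC12 monolayers, 1 day preconfluent, were exposed to xanthine in HBSS for 2 h at 37 °C, then washed 7 times (3 min each) in ligand-free HBSS. Membranes in Tris-Mg pH 7.4 were bound 2 h at room temperature with 1–10 nM [3H]NECA plus adenosine deaminase; 10 μM NECA defined nonspecific binding. Triplicate; Scatchard Bmax compared with control.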

[2] = test system: Adenosine receptor A1 (Mesocricetus auratus); assay: Loss of specific binding of [3H]CPX to the A1-adenosine receptor of DDT1 MF-2 (DDT) cells at a concentration of 1 uM
Adenosine A2 receptor [3] = molecular target: T2, Adenosine A2 receptor (Rattus norvegicus, UniProt P29276+P30543); assay: Binding of [3H]NECA to A2 adenosine receptor of PC12 cell membranes; conditions: pc-12
How it was run: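 PC12 cell membranes (0.1–0.2 mg protein) were incubated 2 h at room temperature in 50 mM Tris-HCl pH 7.4 with 5 mM MgCl2, 1 nM [3H]NECA, adenosine deaminase 2 units/mL, and 7–10 xanthine concentrations. Nonspecific binding was set with 10 μM NECA. Bound ligand was separated by filtration and counted by scintillation. Run in triplicate; IC50 from Hill plots.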

[4] = molecular target: T3, Adenosine receptor A1 (Homo sapiens) (UniProt P30542); assay: Loss of [3H]CPX binding to A1 adenosine receptor of DDT1 MF-2 (DDT) cells at 0.1 uM
T3 sequence (whole entry): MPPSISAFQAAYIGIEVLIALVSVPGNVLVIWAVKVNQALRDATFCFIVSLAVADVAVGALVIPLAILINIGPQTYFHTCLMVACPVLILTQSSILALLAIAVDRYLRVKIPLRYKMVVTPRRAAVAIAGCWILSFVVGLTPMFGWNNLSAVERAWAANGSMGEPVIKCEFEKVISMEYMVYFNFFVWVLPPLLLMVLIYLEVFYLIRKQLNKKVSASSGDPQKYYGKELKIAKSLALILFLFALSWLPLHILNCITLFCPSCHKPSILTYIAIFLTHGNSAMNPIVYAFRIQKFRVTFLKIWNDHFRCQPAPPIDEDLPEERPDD
How it was run: (§2)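 DDT1 MF-2 monolayers, 1 day preconfluent, were exposed to xanthine in HBSS for 2 h at 37 °C, then washed 5 times (3 min each) in ligand-free HBSS. Membranes in 50 mM Tris-HCl pH 7.4 with 5 mM MgCl2 were incubated 2 h at room temperature with 0.06–4 nM [3H]CPX; 10 μM N6-cyclopentyladenosine defined nonspecific binding. Triplicate; Scatchard Bmax versus control.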

Adenosine A2 receptor [5] = molecular target: T2, Adenosine A2 receptor; assay: Binding of [3H]NECA to A2 adenosine receptor (post-Xanthine); type: protein assay
[6] = test system: Adenosine receptor A1 (Mesocricetus auratus); assay: Loss of specific binding of [3H]CPX to the A1-adenosine receptor of DDT1 MF-2 (DDT) cells at a concentration of 10 uM
[7] = test system: Adenosine receptor A1 (Mesocricetus auratus); assay: Loss of [3H]CPX binding to A1 adenosine receptor of DDT1 MF-2 (DDT) cells at 10 uM
Adenosine receptor A1 = assay: Specific binding of [3H]CPX to the A1-adenosine receptor
Adenosine A2 receptor [8] = molecular target: T2, Adenosine A2 receptor; assay: Inhibition of [3H]NECA binding to A2 adenosine receptor of PC12 cell membranes; conditions: pc-12
[9] = molecular target: T1, Adenosine A2 receptor (Rattus norvegicus); assay: Loss of [3H]NECA binding to A2 adenosine receptor at 50 uM; type: protein assay; how it was run: as §1
[10] = molecular target: T3, Adenosine receptor A1 (Homo sapiens); assay: Loss of [3H]CPX binding to A1 adenosine receptor of DDT1 MF-2 (DDT) cells at 0.01 uM; how it was run: as §2
[11] = molecular target: T3, Adenosine receptor A1 (Homo sapiens); assay: Loss of [3H]CPX binding to A1 adenosine receptor of DDT1 MF-2 (DDT) cells at 0.05 uM; how it was run: as §2
[12] = molecular target: T3, Adenosine receptor A1 (Homo sapiens); assay: Percentage loss of [3H]- CPX binding in cells pretreated with a xanthine derivative at 50 uM; how it was run: as §2
[13] = molecular target: T3, Adenosine receptor A1 (Homo sapiens); assay: Percent loss of [3H]CPX binding to A1 adenosine receptor of DDT1 MF-2 (DDT) cells 10 uM; how it was run: as §2

CCCn1c(=O)c2nc(CNC(=O)c3ccc(S(=O)(=O)F)cc3)[nH]c2n(CCC)c1=O
Loss [1]: 0%
Loss [2]: 72%
IC50 (Adenosine A2 receptor [3]): 49000 nM
Loss [4]: 25%
Kd (Adenosine A2 receptor [5]): 51 nM
Loss [6]: 85%

CCCn1c(=O)c2nc(-c3ccc(Cl)c([N+](=O)[O-])c3)[nH]c2n(CCC)c1=O
Loss [6]: 0%

CCCn1c(=O)c2nc(CCCCCN3C(=O)C=CC3=O)[nH]c2n(CCC)c1=O
Loss [6]: 16%

CCCn1c(=O)c2nc(CNC(=O)c3ccccc3)[nH]c2n(CCC)c1=O
Loss [7]: 0%

CCCn1c(=O)c2nc(C3CCCC3)[nH]c2n(CCCOC(=O)c2cccc(S(=O)(=O)F)c2)c1=O
Loss [2]: 11%

CCCn1c(=O)c2nc(CCNC(=O)c3ccc(S(=O)(=O)F)cc3)[nH]c2n(CCC)c1=O
Kd (Adenosine receptor A1): 0.74 nM
Loss [6]: 72%

CCCn1c(=O)c2[nH]c(CCCNC(=O)c3cccc(S(=O)(=O)F)c3)nc2n(CCC)c1=O
Kd (Adenosine receptor A1): 0.86 nM

CCCn1c(=O)c2nc(CCCNC(=O)c3ccc(S(=O)(=O)F)cc3)[nH]c2n(CCC)c1=O
IC50 (Adenosine A2 receptor [8]): 26000 nM
Loss [9]: 0%
Kd (Adenosine A2 receptor [5]): 43 nM

CCCn1c(=O)c2[nH]c(NC(=O)c3cccc(S(=O)(=O)F)c3)nc2n(CCC)c1=O
Kd (Adenosine receptor A1): 0.79 nM

CCCn1c(=O)c2[nH]c(C3CCCC3)nc2n(CC(C)OC(=O)CBr)c1=O (centres undefined)
Kd (Adenosine receptor A1): 1.1 nM

O=C(OCCCn1c(=O)c2[nH]c(C3CCCC3)nc2n(CCCOC(=O)c2ccc(S(=O)(=O)F)cc2)c1=O)c1ccc(S(=O)(=O)F)cc1
Kd (Adenosine receptor A1): 0.82 nM

CCCn1c(=O)c2nc(NC(=O)c3cccc(S(=O)(=O)F)c3)[nH]c2n(CCC)c1=O
Loss [6]: 54%

CCCn1c(=O)n(CCCOC(=O)c2ccc(S(=O)(=O)F)cc2)c(=O)c2[nH]c(C3CCCC3)nc21
IC50 (Adenosine A2 receptor [8]): > 100000 nM

CCCn1c(=O)c2nc(CCCNC(=O)c3cccc(S(=O)(=O)F)c3)[nH]c2n(CCC)c1=O
Loss [6]: 30%

O=C(OCCCn1c(=O)c2nc(C3CCCC3)[nH]c2n(CCCOC(=O)c2ccc(S(=O)(=O)F)cc2)c1=O)c1ccc(S(=O)(=O)F)cc1
Loss [6]: 50%

CCCn1c(=O)c2nc(CCNC(=O)CBr)[nH]c2n(CCC)c1=O
Loss [6]: 28%

CCCn1c(=O)c2nc(CNC(=O)CBr)[nH]c2n(CCC)c1=O
Loss [6]: 17%

CCCn1c(=O)c2nc(NC(=O)c3ccc(S(=O)(=O)F)cc3)[nH]c2n(CCC)c1=O
Kd (Adenosine receptor A1): 1.1 nM
Loss [6]: 88%

CCCn1c(=O)c2nc(C3CCCC3)[nH]c2n(CCCOC(=O)c2ccc(S(=O)(=O)F)cc2)c1=O
IC50 (Adenosine A2 receptor [8]): 9000 nM
Loss [10]: 60%
Loss [11]: 74%
Kd (Adenosine A2 receptor [5]): 53 nM

CCCn1c(=O)c2nc(CNC(=O)c3cccc(S(=O)(=O)F)c3)[nH]c2n(CCC)c1=O
IC50 (Adenosine A2 receptor [8]): 45000 nM
Loss [12]: 58%
Loss [9]: 0%
Kd (Adenosine A2 receptor [5]): 40 nM
Loss [13]: 38%

CCCn1c(=O)c2nc(C3CCC(OC(=O)c4ccc(S(=O)(=O)F)cc4)C3)[nH]c2n(CCC)c1=O (centres undefined)
Loss [2]: 16%

CCCn1c(=O)c2nc(CCCCCNC(=O)CBr)[nH]c2n(CCC)c1=O
Loss [6]: 7%

CCCn1c(=O)c2nc(C3CCCC3)[nH]c2n(CC(C)OC(=O)CBr)c1=O (centres undefined)
Loss [2]: 0%
